Entries after “also recorded” stand apart in the source; their conditions may differ. Like-named read-outs stand apart in the source and are kept apart here.
What was measured:
Phase I dose escalation = format: in vivo, human
[1] = Pharmacokinetics of gefitinib in plasma; format: in vivo, human
[2] = Pharmacokinetics of vorinostat in serum; format: in vivo, human; settings: for AUC(0-t): AUC last
In short: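 Patients with EGFR-mutated (exon 19 deletion or L858R) NSCLC carrying the BIM deletion polymorphism received oral vorinostat once daily on days 1-7 (200, 300 or 400 mg) with oral gefitinib 250 mg once daily, in 14-day cycles. Vorinostat was quantified in serum. Tmax is given as a median, and t1/2 and Cmax as mean ± SD per dose level.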

[3] = test system: acetylated histone H3 (Lys27); assay: Pharmacodynamics: western blotting of PBMC protein, acetylated histone H3; format: in vivo, human
[4] = test system: proapoptotic BIM protein (BIMEL); assay: Pharmacodynamics: western blotting of PBMC protein, BIMEL; format: in vivo, human
[5] = test system: T790M‐positive EGFR‐mutated NSCLC cells; settings: in vitro; cited from earlier work
[6] = test system: BIM deletion polymorphism‐positive EGFR‐mutated NSCLC cell lines (PC‐3); settings: cited from earlier work
[7] = biweekly, plus erlotinib 150 mg daily or gefitinib 250 mg daily; cited from earlier work
[8] = human, po, 200 mg, mean (SD), vorinostat Level 1 (200 mg) oral, n=3
[9] = human, po, 200 mg, median (range), vorinostat Level 1 (200 mg) oral, n=3
[10] = 4 h after dose on day 2 of cycle 1, all levels

COc1cc2ncnc(Nc3ccc(F)c(Cl)c3)c2cc1OCCCN1CCOCC1 [Gefitinib]
Recommended phase II dose (RP2D) of gefitinib (Phase I dose escalation; daily, with vorinostat 400 mg/day biweekly): 250 mg
Median T max of gefitinib ([1]; gefitinib 250 mg, vorinostat 200 mg group): 4 h

O=C(CCCCCCC(=O)Nc1ccccc1)NO [Vorinostat, suberoylanilide hydroxamic acid]
Recommended phase II dose (RP2D) of vorinostat (Phase I dose escalation; biweekly, combined with gefitinib 250 mg daily): 400 mg/day
Recommended phase II dose (RP2D) of vorinostat (Phase I dose escalation; combined with gefitinib): 400 mg
half-life ([2]; human, po, 200 mg): 3.6 h
AUC(0-inf) [2, 8]: 2.43 µM·h
AUC(0-inf) [2, 9]: 2.83 µM·h
AUC(0-t) [2, 8]: 2.34 µM·h
AUC(0-t) [2, 9]: 2.72 µM·h
Cmax ([2]; human, po, 200 mg, C max, mean (SD), vorinostat Level 1 (200 mg) oral, n=3): 602 nM
Tmax ([2]; human, po, 300 mg): 3.3 h
Tmax ([2]; human, po, 400 mg): 3.5 h
half-life ([2]; human, po, 400 mg): 2.1 h
Cmax ([2]; read-out: C max, median (range), vorinostat Level 1 (200 mg) oral, n=3): 615 nM
Cmax ([2]; read-out: C max, median (range), vorinostat Level 3 (400 mg) oral, n=6): 944 nM
T max, median (range) ([2]; vorinostat Level 1 (200 mg) oral, n=3): 2.0 (1.1‐4.0) h
T max, median (range) ([2]; vorinostat Level 3 (400 mg) oral, n=6): 4.0 (0.9‐4.1) h
Effect of vorinostat on the pharmacokinetics of gefitinib ([1]; vorinostat 200, 300, 400 mg groups compared): unlikely to affect the pharmacokinetics of gefitinib; also recorded: did not affect the dynamics of gefitinib
Patients with increased acetylated histone H3 protein expression [3, 10]: 10/11
Patients with increased acetylated histone H3 protein expression ([3]; all levels): 91%
Patients with increased acetylated histone H3 protein expression ([3]; level 1 (200 mg)): 3/3
Patients with increased acetylated histone H3 protein expression ([3]; level 2 (300 mg)): 3/3
Patients with increased acetylated histone H3 protein expression ([3]; level 3 (400 mg)): 4/5
Patients with increased proapoptotic BIM protein (BIMEL) expression [4, 10]: 5/11
Patients with increased proapoptotic BIM protein (BIMEL) expression ([4]; 4 h after dose on day 2 of cycle 1, all levels, listed as vorinostat): five of 11
Patients with increased proapoptotic BIM protein (BIMEL) expression ([4]; all levels): 45.5%
Patients with increased proapoptotic BIM protein (BIMEL) expression ([4]; level 1 (200 mg)): 1/3
Patients with increased proapoptotic BIM protein (BIMEL) expression ([4]; level 2 (300 mg)): 3/3
Patients with increased proapoptotic BIM protein (BIMEL) expression ([4]; level 3 (400 mg)): 1/5
Sensitization of cells to gefitinib [5]: did not sensitize T790M‐positive EGFR‐mutated NSCLC cells to gefitinib
Resensitization of cells to EGFR-TKI by addition of vorinostat [6]: could resensitize these cells to EGFR‐TKI
Recommended dose of vorinostat [7]: 400 mg/day

C=CC(=O)Nc1cc(Nc2nccc(-c3cn(C)c4ccccc34)n2)c(OC)cc1N(C)CCN(C)C [osimertinib]
Sensitivity to osimertinib-induced apoptosis [6]: resistant to osimertinib‐induced apoptosis

Reference: paper PMC7004511 (Cancer Science, 2020)
